Source: ChEMBL document CHEMBL3525986, “Nicotinamide N-oxidation by CYP2E1 in human liver microsomes” (Drug Metab Dispos, 2013)

Substrate: NC(=O)c1cccnc1
Assay: Drug metabolism in human liver microsomes assessed as CYP2E1-mediated nicotinamide N-oxide formation after 30 mins by HPLC analysis
Format: ADME
In short: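 Pooled human liver microsomes at 1 mg/ml in 0.1 M NaH2PO4, pH 7.4, with 1mM NADPH were preincubated 2 min at 37°C. NAM was added at varied concentrations and run 30 min, then stopped with ice-cold methanol. N-oxide was measured by HILIC HPLC with UV at 254 nm against a standard curve. Km and Vmax came from a Michaelis-Menten nonlinear fit. Triplicates.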

B1: Cytochrome P450 2E1 (Homo sapiens) (protein)
chain: MSALGVTVALLVWAAFLLLVSMWRQVHSSWNLPPGPFPLPIIGNLFQLELKNIPKSFTRLAQRFGPVFTLYVGSQRMVVMHGYKAVKEALLDYKDEFSGRGDLPAFHAHRDRGIIFNNGPTWKDIRRFSLTTLRNYGMGKQGNESRIQREAHFLLEALRKTQGQPFDPTFLIGCAPCNVIADILFRKHFDYNDEKFLRLMYLFNENFHLLSTPWLQLYNNFPSFLHYLPGSHRKVIKNVAEVKEYVSERVKEHHQSLDPNCPRDLTDCLLVEMEKEKHSAERLYTMDGITVTVADLFFAGTETTSTTLRYGLLILMKYPEIEEKLHEEIDRVIGPSRIPAIKDRQEMPYMDAVVHEIQRFITLVPSNLPHEATRDTIFRGYLIPKGTVVVPTLDSVLYDNQEFPDPEKFKPEHFLNENGKFKYSDYFKPFSTGKRVCAGEGLARMELFLLLCAILQHFNLKPLVDPKDIDLSPIHIGFGCIPPRYKLCVIPRS
With B1 as the protein, how does the Km read?
Its Km is 2980 µM.

And the Vmax?
The Vmax was 6.01e-05 µmol/min/mg.
